Data: ChEMBL document CHEMBL3352487, “Synthesis, antibacterial activity, and biological evaluation of formyl hydroxyamino derivatives as novel potent peptide deformylase inhibitors against drug-resistant bacteria” (Eur J Med Chem, 2014)
In brackets after ≈: the same amount, converted by molar mass.

Tests used:
Assay type in all cases: functional
Staphylococcus aureus [1] = experiment: Antimicrobial activity against Staphylococcus aureus ATCC 29213 after 24 hrs by broth microdilution method; conditions: ATCC 29213, 24 h
Procedure, shortened: (§1)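 Broth microdilution following NCCLS M7-A4; ATCC strains and clinical isolates from a provincial hospital.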

Staphylococcus aureus [2] = experiment: Antimicrobial activity against Staphylococcus aureus isolate CARTER 37 after 24 hrs by broth microdilution method; conditions: isolate CARTER 37, 24 h
Procedure, shortened: (§2)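 Broth microdilution following NCCLS M7-A4, using ATCC strains and clinical isolates from a provincial hospital.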

Staphylococcus aureus [3] = experiment: Antimicrobial activity against Staphylococcus aureus isolate CL 939 after 24 hrs by broth microdilution method; conditions: isolate CL 939, 24 h; procedure, shortened: as §2
Staphylococcus aureus [4] = experiment: Antimicrobial activity against Staphylococcus aureus isolate Ealing 23 after 24 hrs by broth microdilution method; conditions: isolate Ealing 23, 24 h; procedure, shortened: as §2
Staphylococcus aureus [5] = experiment: Antimicrobial activity against Staphylococcus aureus isolate Ealing 32 after 24 hrs by broth microdilution method; conditions: isolate Ealing 32, 24 h; procedure, shortened: as §1
Staphylococcus aureus [6] = experiment: Antimicrobial activity against Staphylococcus aureus isolate F89 after 24 hrs by broth microdilution method; conditions: isolate F89, 24 h; procedure, shortened: as §1
Staphylococcus aureus [7] = experiment: Antimicrobial activity against Staphylococcus aureus isolate MILES HALL after 24 hrs by broth microdilution method; procedure, shortened: as §2
Staphylococcus aureus [8] = experiment: Antimicrobial activity against Staphylococcus aureus isolate RN4220 pmz1 after 24 hrs by broth microdilution method; conditions: isolate RN4220 pmz1, 24 h; procedure, shortened: as §2
Staphylococcus aureus [9] = experiment: Antimicrobial activity against Staphylococcus aureus isolate RUSSELL after 24 hrs by broth microdilution method; procedure, shortened: as §2
Staphylococcus aureus [10] = experiment: Antimicrobial activity against Staphylococcus aureus isolate Smith ATCC 13709 after 24 hrs by broth microdilution method; conditions: isolate Smith ATCC 13709, 24 h; procedure, shortened: as §2
Staphylococcus aureus [11] = experiment: Antimicrobial activity against Staphylococcus aureus isolate CL 1033 after 24 hrs by broth microdilution method; conditions: isolate CL 1033, 24 h; procedure, shortened: as §1
Staphylococcus aureus [12] = experiment: Antimicrobial activity against Staphylococcus aureus isolate CL 938 after 24 hrs by broth microdilution method; conditions: isolate CL 938, 24 h; procedure, shortened: as §1
Staphylococcus aureus [13] = experiment: Antimicrobial activity against Staphylococcus aureus isolate MN 1255 after 24 hrs by broth microdilution method; conditions: isolate MN 1255, 24 h; procedure, shortened: as §1
Staphylococcus aureus [14] = experiment: Antimicrobial activity against Staphylococcus aureus isolate NEQAS 4026 after 24 hrs by broth microdilution method; conditions: isolate NEQAS 4026, 24 h; procedure, shortened: as §1
Staphylococcus aureus [15] = experiment: Antimicrobial activity against Staphylococcus aureus isolate OGA833 after 24 hrs by broth microdilution method; conditions: isolate OGA833, 24 h; procedure, shortened: as §1
Staphylococcus aureus [16] = experiment: Antimicrobial activity against Staphylococcus aureus isolate RN1024 after 24 hrs by broth microdilution method; conditions: isolate RN1024, 24 h; procedure, shortened: as §2
Staphylococcus aureus [17] = experiment: Antimicrobial activity against Staphylococcus aureus isolate RN1030 after 24 hrs by broth microdilution method; conditions: isolate RN1030, 24 h; procedure, shortened: as §2
Staphylococcus aureus [18] = experiment: Antimicrobial activity against Staphylococcus aureus isolate 306 after 24 hrs by broth microdilution method; conditions: isolate 306, 24 h; procedure, shortened: as §1
Staphylococcus aureus [19] = experiment: Antimicrobial activity against Staphylococcus aureus isolate 929003 after 24 hrs by broth microdilution method; conditions: isolate 929003, 24 h; procedure, shortened: as §1
Staphylococcus aureus [20] = experiment: Antimicrobial activity against Staphylococcus aureus isolate 929035 after 24 hrs by broth microdilution method; conditions: isolate 929035, 24 h; procedure, shortened: as §1
Staphylococcus aureus [21] = experiment: Antimicrobial activity against Staphylococcus aureus isolate 934324 after 24 hrs by broth microdilution method; conditions: isolate 934324, 24 h; procedure, shortened: as §1
Staphylococcus aureus [22] = experiment: Antimicrobial activity against Staphylococcus aureus isolate 934334 after 24 hrs by broth microdilution method; conditions: isolate 934334, 24 h; procedure, shortened: as §1
Staphylococcus aureus [23] = experiment: Antimicrobial activity against Staphylococcus aureus isolate 934335 after 24 hrs by broth microdilution method; conditions: isolate 934335, 24 h; procedure, shortened: as §1
Staphylococcus aureus [24] = experiment: Antimicrobial activity against Staphylococcus aureus isolate 934387 after 24 hrs by broth microdilution method; conditions: isolate 934387, 24 h; procedure, shortened: as §2
Staphylococcus aureus [25] = experiment: Antimicrobial activity against Staphylococcus aureus isolate NEQAS 4158 after 24 hrs by broth microdilution method; conditions: isolate NEQAS 4158, 24 h; procedure, shortened: as §1
Staphylococcus aureus [26] = experiment: Antimicrobial activity against Staphylococcus aureus after 24 hrs by broth microdilution method; procedure, shortened: as §1
Staphylococcus aureus [27] = experiment: Antimicrobial activity against methicillin-susceptible Staphylococcus aureus after 24 hrs by broth microdilution method; procedure, shortened: as §1
Staphylococcus aureus [28] = experiment: Antimicrobial activity against methicillin-resistant Staphylococcus aureus after 24 hrs by broth microdilution method; procedure, shortened: as §2
[29] = system: Staphylococcus epidermidis; experiment: Antimicrobial activity against Staphylococcus epidermidis after 24 hrs by broth microdilution method; procedure, shortened: as §1
Escherichia coli [30] = experiment: Antimicrobial activity against Escherichia coli isolate 1 after 24 hrs by broth microdilution method; conditions: isolate 1, 24 h; procedure, shortened: as §1
Escherichia coli [31] = experiment: Antimicrobial activity against Escherichia coli isolate 2 after 24 hrs by broth microdilution method; conditions: isolate 2, 24 h; procedure, shortened: as §1
Staphylococcus aureus [32] = experiment: Antimicrobial activity against Staphylococcus aureus OXFORD after 24 hrs by broth microdilution method; procedure, shortened: as §2
Staphylococcus aureus [33] = experiment: Antimicrobial activity against Staphylococcus aureus WCUH29 after 24 hrs by broth microdilution method; conditions: WCUH29, 24 h; procedure, shortened: as §1
Enterococcus faecalis = experiment: Antimicrobial activity against Enterococcus faecalis Isolate 1 after 24 hrs by broth microdilution method; conditions: Isolate 1, 24 h; procedure, shortened: as §1
Enterococcus faecium = experiment: Antimicrobial activity against Enterococcus faecium X7501 after 24 hrs by broth microdilution method; conditions: X7501, 24 h; procedure, shortened: as §1
Haemophilus influenzae [34] = experiment: Antimicrobial activity against Haemophilus influenzae Q1 after 24 hrs by broth microdilution method; conditions: Q1, 24 h; procedure, shortened: as §1
Haemophilus influenzae [35] = experiment: Antimicrobial activity against Haemophilus influenzae H128 after 24 hrs by broth microdilution method; conditions: H128, 24 h; procedure, shortened: as §1
Haemophilus influenzae [36] = experiment: Antimicrobial activity against AcrA-deficient Haemophilus influenzae H128 after 24 hrs by broth microdilution method; conditions: H128, 24 h; procedure, shortened: as §1
Moraxella catarrhalis = experiment: Antimicrobial activity against Moraxella catarrhalis 1502 after 24 hrs by broth microdilution method; conditions: Moraxella catarrhalis, 1502, 24 h; procedure, shortened: as §1
Streptococcus pneumoniae [37] = experiment: Antimicrobial activity against Streptococcus pneumoniae 1629 after 24 hrs by broth microdilution method; conditions: Streptococcus pneumoniae, 1629, 24 h; procedure, shortened: as §1
Streptococcus pneumoniae [38] = experiment: Antimicrobial activity against Streptococcus pneumoniae N1387 after 24 hrs by broth microdilution method; conditions: N1387, 24 h; procedure, shortened: as §1
Streptococcus pneumoniae [39] = experiment: Antimicrobial activity against Streptococcus pneumoniae ERY2 after 24 hrs by broth microdilution method; conditions: ERY2, 24 h; procedure, shortened: as §1
Escherichia coli [40] = experiment: Antimicrobial activity against Escherichia coli isolate 3 after 24 hrs by broth microdilution method; conditions: isolate 3, 24 h; procedure, shortened: as §1
Streptococcus pyogenes [41] = experiment: Antimicrobial activity against Streptococcus pyogenes 1307006P after 24 hrs by broth microdilution method; procedure, shortened: as §1
Streptococcus pyogenes [42] = experiment: Antimicrobial activity against Streptococcus pyogenes 1308007P after 24 hrs by broth microdilution method; procedure, shortened: as §1

For `C/C(=C\C(=O)OCCCCCCCCC(=O)O)C[C@@H]1OC[C@H](C[C@@H]2O[C@H]2[C@@H](C)[C@H](C)O)[C@@H](O)[C@H]1O` [MUPIROCIN], the MIC (Staphylococcus aureus [1]) was 0.25 µg/mL (≈ 0.499 µM), the MIC (Staphylococcus aureus [2]) was over 16 µg/mL and the MIC (Staphylococcus aureus [3]) was 0.25 µg/mL (≈ 0.499 µM). For the same compound, the MIC (Staphylococcus aureus [4]) was over 16 µg/mL, the MIC (Staphylococcus aureus [5]) was over 16 µg/mL and the MIC (Staphylococcus aureus [6]) was over 16 µg/mL. For the same compound, the MIC (Staphylococcus aureus [7]) was over 16 µg/mL, the MIC (Staphylococcus aureus [8]) was over 16 µg/mL and the MIC (Staphylococcus aureus [9]) was 0.25 µg/mL (≈ 0.499 µM). For the same compound, the MIC (Staphylococcus aureus [10]) was 0.06 µg/mL (≈ 0.12 µM), the MIC (Staphylococcus aureus [11]) was 0.25 µg/mL (≈ 0.499 µM) and the MIC (Staphylococcus aureus [12]) was 0.25 µg/mL (≈ 0.499 µM). It also gave an MIC (Staphylococcus aureus [13]) of 0.25 µg/mL (≈ 0.499 µM), an MIC (Staphylococcus aureus [14]) of over 16 µg/mL and an MIC (Staphylococcus aureus [15]) of over 16 µg/mL. For the same compound, the MIC (Staphylococcus aureus [16]) was 0.25 µg/mL (≈ 0.499 µM), the MIC (Staphylococcus aureus [17]) was 0.25 µg/mL (≈ 0.499 µM) and the MIC (Staphylococcus aureus [18]) was over 16 µg/mL. The MIC (Staphylococcus aureus [19]) was 0.25 µg/mL (≈ 0.499 µM), the MIC (Staphylococcus aureus [20]) was 0.25 µg/mL (≈ 0.499 µM) and the MIC (Staphylococcus aureus [21]) was 0.25 µg/mL (≈ 0.499 µM). The MIC (Staphylococcus aureus [22]) was 0.25 µg/mL (≈ 0.499 µM), the MIC (Staphylococcus aureus [23]) was 0.25 µg/mL (≈ 0.499 µM) and the MIC (Staphylococcus aureus [24]) was 0.25 µg/mL (≈ 0.499 µM). The MIC (Staphylococcus aureus [25]) was 0.25 µg/mL (≈ 0.499 µM).

`O=CN(O)C[C@@H](CC1CCCC1)C(=O)N1CC=C[C@H]1C(=O)Nc1ccc(F)cc1` showed an MIC (Staphylococcus aureus [26]) of 0.25 µg/mL (≈ 0.62 µM), an MIC (Staphylococcus aureus [27]) of 0.5 µg/mL (≈ 1.24 µM) and an MIC (Staphylococcus aureus [28]) of 0.25 µg/mL (≈ 0.62 µM). For the same compound, the MIC [29] was 1 µg/mL (≈ 2.48 µM), the MIC (Escherichia coli [30]) was 32 µg/mL (≈ 79.3 µM) and the MIC (Escherichia coli [31]) was 64 µg/mL (≈ 159 µM). For the same compound, the MIC (Staphylococcus aureus [32]) was 1 µg/mL (≈ 2.48 µM), the MIC (Staphylococcus aureus [33]) was 0.125 µg/mL (≈ 0.31 µM) and the MIC (Enterococcus faecalis) was 2 µg/mL (≈ 4.96 µM). It also gave an MIC (Enterococcus faecium) of 1 µg/mL (≈ 2.48 µM), an MIC (Haemophilus influenzae [34]) of 2 µg/mL (≈ 4.96 µM) and an MIC (Haemophilus influenzae [35]) of 2 µg/mL (≈ 4.96 µM). The MIC (Haemophilus influenzae [36]) was at most 0.06 µg/mL, the MIC (Moraxella catarrhalis) was at most 0.06 µg/mL and the MIC (Streptococcus pneumoniae [37]) was 1 µg/mL (≈ 2.48 µM). It also gave an MIC (Streptococcus pneumoniae [38]) of 0.5 µg/mL (≈ 1.24 µM), an MIC (Streptococcus pneumoniae [39]) of 1 µg/mL (≈ 2.48 µM) and an MIC (Escherichia coli [40]) of 32 µg/mL (≈ 79.3 µM). For the same compound, the MIC (Streptococcus pyogenes [41]) was 0.25 µg/mL (≈ 0.62 µM) and the MIC (Streptococcus pyogenes [42]) was 0.25 µg/mL (≈ 0.62 µM).
